Assay results from ChEMBL document CHEMBL1914454, “Novel N-linked aminopiperidine inhibitors of bacterial topoisomerase type II: broad-spectrum antibacterial agents with reduced hERG activity” (J Med Chem, 2011).
≈ marks a conversion by molar mass, not a printed value.

Tests used:
Staphylococcus aureus = assay: Antibacterial activity against methicillin-susceptible Staphylococcus aureus after 18 to 24 hrs by broth microdilution method; type: functional
Method in brief: (§1)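 Broth microdilution following CLSI guidelines in Mueller Hinton broth. Compounds in DMSO, diluted to 2% DMSO final, 11 doubling dilutions from 64 to 0.06 μg/mL. Incubated at 35 °C for 18−24 h; growth read by absorbance at 620 nm.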

[1] = Inhibition of Escherichia coli ATPase activity of topoisomerase 4 ParC/ParE subunit assessed as reduction in inorganic phosphate production after 24 hrs by ammonium molybdate/malachite-green based assay
Method in brief: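 Each reaction contained 0.5 nM each of E. coli ParC and ParE, 0.16 mM ATP and 0.005 mg/mL sheared salmon sperm DNA in 20 mM Tris pH 8.0 with 50 mM ammonium acetate, 8.0 mM MgCl₂, 0.5 mM EDTA, 5 mM DTT, 2.5% glycerol and 0.005% Brij-35. Compound dilution series; 24 h at room temperature. Quenched with malachite green; absorbance read at 650 nm. IC50 is the mean of three replicate experiments.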

[2] = Octanol-phosphate buffer partition coefficient, log D of the compound at pH 7.4 by LC/MS/UV analysis
[3] = Fraction unbound in human plasma at 10 uM after 16 hrs by equilibrium dialysis
Pseudomonas aeruginosa = assay: Antibacterial activity against Pseudomonas aeruginosa PAO1 after 18 to 24 hrs by broth microdilution method; type: functional; method in brief: as §1
Escherichia coli = assay: Antibacterial activity against Escherichia coli W3110 after 18 to 24 hrs by broth microdilution method; type: functional; conditions: K-12 substr. W3110; method in brief: as §1
[4] = biological target: Voltage-gated inwardly rectifying potassium channel KCNH2 (Homo sapiens, UniProt Q12809); assay: Inhibition of human ERG by ionworks HT assay
Streptococcus pneumoniae = assay: Antibacterial activity against penicillin-susceptible Streptococcus pneumoniae D39 after 18 to 24 hrs by broth microdilution method; type: functional
Method in brief: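 CLSI broth microdilution in 2.2% (w/v) Mueller Hinton broth with 0.65% (v/v) lysed horse blood. Compounds diluted from DMSO to 2% DMSO final, 11 doubling dilutions from 64 to 0.06 μg/mL. Incubated at 35 °C for 18−24 h; read at 620 nm.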

Voltage-gated inwardly rectifying potassium channel KCNH2, sequence (Q12809 whole entry): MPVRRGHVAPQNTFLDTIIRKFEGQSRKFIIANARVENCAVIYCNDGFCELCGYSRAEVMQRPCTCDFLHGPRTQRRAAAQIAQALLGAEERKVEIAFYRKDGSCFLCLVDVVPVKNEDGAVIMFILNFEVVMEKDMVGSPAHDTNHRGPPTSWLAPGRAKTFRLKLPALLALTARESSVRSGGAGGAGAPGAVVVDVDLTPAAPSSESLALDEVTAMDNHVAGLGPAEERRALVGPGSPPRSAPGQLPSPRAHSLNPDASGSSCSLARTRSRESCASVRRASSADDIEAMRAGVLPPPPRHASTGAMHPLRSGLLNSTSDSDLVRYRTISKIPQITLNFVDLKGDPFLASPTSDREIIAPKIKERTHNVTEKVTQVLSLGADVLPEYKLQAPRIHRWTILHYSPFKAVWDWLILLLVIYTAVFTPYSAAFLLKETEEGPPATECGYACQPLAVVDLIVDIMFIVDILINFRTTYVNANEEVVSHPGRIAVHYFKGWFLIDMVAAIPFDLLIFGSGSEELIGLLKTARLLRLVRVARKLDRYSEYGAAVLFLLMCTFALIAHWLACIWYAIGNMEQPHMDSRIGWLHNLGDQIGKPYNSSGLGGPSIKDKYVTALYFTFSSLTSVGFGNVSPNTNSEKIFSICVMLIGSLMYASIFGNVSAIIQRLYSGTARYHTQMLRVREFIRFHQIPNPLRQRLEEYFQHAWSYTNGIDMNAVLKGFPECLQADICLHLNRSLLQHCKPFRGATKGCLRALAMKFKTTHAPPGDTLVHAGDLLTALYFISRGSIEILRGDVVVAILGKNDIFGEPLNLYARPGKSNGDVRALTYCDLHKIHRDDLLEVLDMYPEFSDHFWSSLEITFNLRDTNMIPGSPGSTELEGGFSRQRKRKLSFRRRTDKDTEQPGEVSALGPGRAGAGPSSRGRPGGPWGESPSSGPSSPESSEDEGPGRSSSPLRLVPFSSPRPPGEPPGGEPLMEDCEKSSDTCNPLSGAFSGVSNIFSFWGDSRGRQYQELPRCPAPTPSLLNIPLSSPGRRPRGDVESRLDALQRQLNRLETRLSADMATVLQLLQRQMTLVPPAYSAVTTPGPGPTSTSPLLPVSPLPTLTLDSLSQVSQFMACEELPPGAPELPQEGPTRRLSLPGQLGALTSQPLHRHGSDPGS

## COc1ncc2ccc(=O)n(CCN3CCC(NCc4cc5c(cn4)OCCO5)CC3)c2n1
Staphylococcus aureus
  MIC: 0.13 µg/mL (≈ 0.287 µM)
[1]
  IC50: 13 nM
[2]; octanol/phosphate buffer
  logD: 0.2
[3]
  fraction unbound at 16 h, 10 µM: 0.27
Pseudomonas aeruginosa
  MIC: > 8 µg/mL
Escherichia coli
  MIC: 2 µg/mL (≈ 4.42 µM)
[4]
  IC50: 206000 nM
Streptococcus pneumoniae
  MIC: 0.25 µg/mL (≈ 0.552 µM)

## COc1ccc2c(c1)N(CCN1CCC(NCc3ccc4c(n3)NC(=O)CO4)CC1)C(=O)CO2
Staphylococcus aureus
  MIC: 0.13 µg/mL (≈ 0.278 µM)
[1]
  IC50: 5 nM
[2]; octanol/phosphate buffer
  logD: 0.87
[3]
  fraction unbound at 16 h, 10 µM: 0.11
Pseudomonas aeruginosa
  MIC: 4 µg/mL (≈ 8.56 µM)
Escherichia coli
  MIC: 0.25 µg/mL (≈ 0.535 µM)
Streptococcus pneumoniae
  MIC: 0.5 µg/mL (≈ 1.07 µM)

## COc1ccc2ccc(=O)n(CCN3CCC(NCc4cc5c(cn4)OCCO5)CC3)c2n1
Staphylococcus aureus
  MIC: 0.02 µg/mL (≈ 0.0443 µM)
[1]
  IC50: 2 nM
[2]; octanol/phosphate buffer
  logD: 1.16
[3]
  fraction unbound at 16 h, 10 µM: 0.31
Pseudomonas aeruginosa
  MIC: > 8 µg/mL
Escherichia coli
  MIC: 0.5 µg/mL (≈ 1.11 µM)
[4]
  IC50: 40000 nM
Streptococcus pneumoniae
  MIC: 0.05 µg/mL (≈ 0.111 µM)

## COc1ccc2ncc(F)c(CCN3CCC(NCc4ccc5c(n4)NC(=O)CO5)CC3)c2n1
Staphylococcus aureus
  MIC: 0.02 µg/mL (≈ 0.0429 µM)
[1]
  IC50: 0.6 nM
[2]; octanol/phosphate buffer
  logD: 1.78
[3]
  fraction unbound at 16 h, 10 µM: 0.06
Pseudomonas aeruginosa
  MIC: 1 µg/mL (≈ 2.14 µM)
Escherichia coli
  MIC: 0.06 µg/mL (≈ 0.129 µM)
Streptococcus pneumoniae
  MIC: 0.03 µg/mL (≈ 0.0643 µM)

## COc1ccc2c(c1)N(CCN1CCC(NCc3cc4c(cn3)OCCO4)CC1)C(=O)CO2
Staphylococcus aureus
  MIC: 0.13 µg/mL (≈ 0.286 µM)
[2]; octanol/phosphate buffer
  logD: 1.24
[3]
  fraction unbound at 16 h, 10 µM: 0.18
Pseudomonas aeruginosa
  MIC: > 8 µg/mL
Escherichia coli
  MIC: 1 µg/mL (≈ 2.2 µM)
[4]
  IC50: 13000 nM
Streptococcus pneumoniae
  MIC: 0.25 µg/mL (≈ 0.55 µM)

## COc1ccc2c(C)cc(=O)n(CCN3CCC(NCc4cc5c(cn4)OCCO5)CC3)c2c1
Staphylococcus aureus
  MIC: 0.02 µg/mL (≈ 0.0431 µM)
[2]; octanol/phosphate buffer
  logD: 1.72
Pseudomonas aeruginosa
  MIC: > 8 µg/mL
Escherichia coli
  MIC: 0.5 µg/mL (≈ 1.08 µM)
[4]
  IC50: 23000 nM
Streptococcus pneumoniae
  MIC: 0.03 µg/mL (≈ 0.0646 µM)

## COc1ncc2ncc(=O)n(CCN3CCC(NCc4cc5c(cn4)OCCO5)CC3)c2n1
Staphylococcus aureus
  MIC: 0.25 µg/mL (≈ 0.551 µM)
[1]
  IC50: 28 nM
[2]; octanol/phosphate buffer
  logD: 0.14
[3]
  fraction unbound at 16 h, 10 µM: 0.96
Pseudomonas aeruginosa
  MIC: > 8 µg/mL
Escherichia coli
  MIC: 2 µg/mL (≈ 4.41 µM)
[4]
  IC50: 81000 nM
Streptococcus pneumoniae
  MIC: 0.25 µg/mL (≈ 0.551 µM)

## COc1ccc2ccc(=O)n(CCN3CCC(NCc4cc5c(cn4)OCCO5)CC3)c2c1
Staphylococcus aureus
  MIC: 0.03 µg/mL (≈ 0.0666 µM)
[1]
  IC50: 22 nM
[2]; octanol/phosphate buffer
  logD: 1.32
[3]
  fraction unbound at 16 h, 10 µM: 0.31
Pseudomonas aeruginosa
  MIC: > 8 µg/mL
Escherichia coli
  MIC: 1.5 µg/mL (≈ 3.33 µM)
[4]
  IC50: 34000 nM
Streptococcus pneumoniae
  MIC: 0.06 µg/mL (≈ 0.133 µM)

## COc1ccc2c(C)nc(=O)n(CCN3CCC(NCc4cc5c(cn4)OCCO5)CC3)c2c1
Staphylococcus aureus
  MIC: 2 µg/mL (≈ 4.3 µM)
[1]
  IC50: 82 nM
[2]; octanol/water
  logD: 0.29
Pseudomonas aeruginosa
  MIC: > 8 µg/mL
Escherichia coli
  MIC: > 8 µg/mL
[4]
  IC50: > 33000 nM
Streptococcus pneumoniae
  MIC: 1 µg/mL (≈ 2.15 µM)

## COc1ccc2nnc(=O)n(CCN3CCC(NCc4ccc5c(n4)NC(=O)CO5)CC3)c2c1
Staphylococcus aureus
  MIC: > 8 µg/mL
[1]
  IC50: 26 nM
Pseudomonas aeruginosa
  MIC: 8 µg/mL (≈ 17.2 µM)
Escherichia coli
  MIC: 2 µg/mL (≈ 4.3 µM)
Streptococcus pneumoniae
  MIC: 8 µg/mL (≈ 17.2 µM)

## COc1ccc2ncc(=O)n(CCN3CCC(NCc4cc5c(cn4)OCCO5)CC3)c2n1
Staphylococcus aureus
  MIC: 0.02 µg/mL (≈ 0.0442 µM)
[1]
  IC50: 1.5 nM
[2]; octanol/phosphate buffer
  logD: 0.83
[3]
  fraction unbound at 16 h, 10 µM: 0.47
Pseudomonas aeruginosa
  MIC: 4 µg/mL (≈ 8.84 µM)
Escherichia coli
  MIC: 0.25 µg/mL (≈ 0.552 µM)
Streptococcus pneumoniae
  MIC: 0.03 µg/mL (≈ 0.0663 µM)

## COc1ccc2c(c1)N(CCN1CCC(NCc3cc4c(cn3)OCCO4)CC1)C(=O)CS2
Staphylococcus aureus
  MIC: 8 µg/mL (≈ 17 µM)
[3]
  fraction unbound at 16 h, 10 µM: 0.09
Pseudomonas aeruginosa
  MIC: > 8 µg/mL
Escherichia coli
  MIC: > 8 µg/mL
Streptococcus pneumoniae
  MIC: > 8 µg/mL

## O=C1COc2ccccc2N1CCN1CCC(NCc2cc3c(cn2)OCCO3)CC1
Staphylococcus aureus
  MIC: 2 µg/mL (≈ 4.71 µM)
[1]
  IC50: 100 nM
[2]; octanol/phosphate buffer
  logD: 1.04
[3]
  fraction unbound at 16 h, 10 µM: 0.26
Pseudomonas aeruginosa
  MIC: > 8 µg/mL
Escherichia coli
  MIC: 8 µg/mL (≈ 18.8 µM)
Streptococcus pneumoniae
  MIC: 4 µg/mL (≈ 9.42 µM)

## COc1cc2c(ccc(=O)n2CCN2CCC(NCc3cc4c(cn3)OCCO4)CC2)cn1
Staphylococcus aureus
  MIC: 1 µg/mL (≈ 2.21 µM)
[1]
  IC50: 28 nM
[2]; octanol/phosphate buffer
  logD: 0.68
[3]
  fraction unbound at 16 h, 10 µM: 0.17
Pseudomonas aeruginosa
  MIC: > 8 µg/mL
Escherichia coli
  MIC: 8 µg/mL (≈ 17.7 µM)
Streptococcus pneumoniae
  MIC: 1 µg/mL (≈ 2.21 µM)

## O=C1COc2ccc(CNC3CCN(CCN4C(=O)COc5ccc(F)cc54)CC3)nc2N1
Staphylococcus aureus
  MIC: 0.25 µg/mL (≈ 0.549 µM)
[2]; octanol/phosphate buffer
  logD: 0.9
[3]
  fraction unbound at 16 h, 10 µM: 0.17
Pseudomonas aeruginosa
  MIC: 3 µg/mL (≈ 6.59 µM)
Escherichia coli
  MIC: 0.25 µg/mL (≈ 0.549 µM)
Streptococcus pneumoniae
  MIC: 0.5 µg/mL (≈ 1.1 µM)

## COc1ccc2ncc(F)c(CCN3CCC(NCc4cc5c(cn4)OCCO5)CC3)c2n1
Staphylococcus aureus
  MIC: < 0.01 µg/mL
[1]
  IC50: 1.3 nM
[2]; octanol/phosphate buffer
  logD: 1.46
[3]
  fraction unbound at 16 h, 10 µM: 0.17
Pseudomonas aeruginosa
  MIC: 4 µg/mL (≈ 8.82 µM)
Escherichia coli
  MIC: 0.13 µg/mL (≈ 0.287 µM)
Streptococcus pneumoniae
  MIC: < 0.07 µg/mL
